Hits are enriched below; roughly 2.2% of the tested compounds scored in any of these assays.
PLK1 kinase inh = PLK1 (human) kinase inhibition; inhibition, % at 10 µM; P53350; recombinant PLK1 kinase, TR-FRET peptide phosphorylation; actives 0.53% (n = 97,000);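 active = inhibition of 50% or more in the single-concentration screen; inactive = inhibition below 50%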;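 also: 0% = DMSO max control and 100% = H-89 dihydrochloride min control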
Target sequence (P53350 whole entry, looked up): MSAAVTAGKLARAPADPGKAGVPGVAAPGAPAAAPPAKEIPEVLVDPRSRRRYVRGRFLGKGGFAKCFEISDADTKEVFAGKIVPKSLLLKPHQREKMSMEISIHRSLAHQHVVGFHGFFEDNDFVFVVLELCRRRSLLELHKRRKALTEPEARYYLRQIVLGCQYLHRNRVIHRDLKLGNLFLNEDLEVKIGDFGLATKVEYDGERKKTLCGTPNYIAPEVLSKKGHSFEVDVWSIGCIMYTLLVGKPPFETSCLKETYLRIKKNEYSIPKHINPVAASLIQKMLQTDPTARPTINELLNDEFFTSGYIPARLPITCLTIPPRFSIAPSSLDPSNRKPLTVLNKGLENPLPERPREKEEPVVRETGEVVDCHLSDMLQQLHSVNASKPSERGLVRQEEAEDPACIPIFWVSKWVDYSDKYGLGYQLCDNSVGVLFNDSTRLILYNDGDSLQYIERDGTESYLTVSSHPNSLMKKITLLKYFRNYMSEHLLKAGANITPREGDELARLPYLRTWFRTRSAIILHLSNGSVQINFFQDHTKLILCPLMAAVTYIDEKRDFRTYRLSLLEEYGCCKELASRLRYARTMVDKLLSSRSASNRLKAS
HIV Rev-RRE inh = HIV Rev-RRE protein-RNA interaction inhibition | P05866 | Rev peptide-RRE RNA binding, FRET | actives 0.79% (n = 97,000) | inhibition, % at 8 µM;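 active = inhibition above the screen-wide mean plus 3 SD, cut at about 35% in these data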;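 also: 0% = median DMSO wells and 100% = median Neomycin B control wells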
Target sequence (P05866 whole entry, looked up): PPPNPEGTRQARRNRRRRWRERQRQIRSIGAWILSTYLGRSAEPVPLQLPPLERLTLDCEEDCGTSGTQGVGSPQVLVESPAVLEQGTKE
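Test system: Cy5-tagged RRE RNA duplex with fluorescein-tagged Rev peptide; Probe or stimulus: labelled Rev peptide; Schedule: 5 min preincubation and 15 min binding, 25 °C; Signal: FRET fluorescence readout; Evaluation: % inhibition from 671/540 nm acceptor-to-donor ratio, scaled between controls; Control set: DMSO and neomycin B.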
FAK inh = inhibitors of human focal adhesion kinase. Q05397. biochemical FAK kinase activity assay. inhibition, %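 (tested at 7 µM)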. actives 0.84% (n = 97,000). AID 727;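 also: 0% = DMSO and 100% = reference compound high control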
cytoskel mod = cytoskeleton assembly modification; HUVEC TNFa F-actin phalloidin imaging, high content; inhibition, % at 2 µM; actives 0.18% (n = 91,000); AID 836;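 active = inhibition above the batch mean plus 3 SD and confirmed as a hit by visual image inspection, cut at about 30% in these data, passing the limit was not always enough; inconclusive = above the inhibition threshold but rejected on visual inspection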
E-sel TNF inh = blocks E-selectin expression induced by TNF alpha | actives 0.71% (n = 120,000) | HUVEC TNFa-induced E-selectin immunofluorescence, high content | inhibition, % at 2 µM;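 active = inhibition above the batch mean plus 3 SD, and confirmed as a hit on visual image review, cut at about 43% in these data; inconclusive = passes the inhibition cutoff but fails visual image review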;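 also: 0% = TNF-stimulated DMSO wells and 100% = unstimulated control wells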
Plk1 PBD FP = Plk1 (human) PBD binding inhibition. inhibition, %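 (tested at about 20 µM)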. P53350. actives 0.13% (n = 97,000). Plk1 PBD phosphopeptide binding, fluorescence polarization; in the data active = inhibition above about 34%, passing the limit was not always enough
PLK1 inh conf = PLK1 (human) kinase inhibition, confirmed | shares compounds with PLK1 kinase inh | recombinant PLK1 kinase, TR-FRET peptide phosphorylation | inhibition, % at 10 µM | actives 20% (n = 210);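 active = inhibition at or above 50% in each of two repeat confirmation tests; inconclusive = one repeat below 50% inhibition, the other above; inactive = both repeats at or below 50% inhibition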;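 also: 0% = DMSO max control and 100% = H-89 kinase-blocked min control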
TR-FRET interf = counter-screen for Plk1 inhibitors: compound assay interference. shares compounds with PLK1 kinase inh. Plk1 TR-FRET assay interference, compound added post-reaction. inhibition (interference), % at 10 µM. 210 tested, under 10 active. AID 756;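 active = both duplicate runs show 50% or greater inhibition; inconclusive = only one duplicate run shows over 50% inhibition; inactive = both runs show under 50% inhibition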;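 also: 0% = DMSO max control and 100% = H-89 min control inhibited reaction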
PBD redox DR = redox cycling H2O2 generation counter-screen for Plk1 PBD; shares compounds with Plk1 PBD FP; DTT; EC50, µM; 120 tested, under 10 active; AID 876; call rule not given here
FAK inh conf = confirmation of human focal adhesion kinase (FAK) inhibitors | AID 794 | actives 28% (n = 750) | inhibition, % at 7 µM | FAK kinase biochemical inhibition assay | shares compounds with FAK inh
An asterisk follows results filed as active; i = inactive; u = inconclusive; x = not tested or not shown; [ ] = dose if it differs, or a comment. Rule as the data show it, unless noted: active = inhibition above about 19%; inactive = the rest.

SMILES | PLK1 kinase inh | HIV Rev-RRE inh | FAK inh | cytoskel mod | E-sel TNF inh | Plk1 PBD FP | others
Cc1ccc(C2C(S(C)(=O)=O)=C(O)C(=O)N2c2ccccc2)cc1 (stereo not drawn) (tested in a mixture with another compound) | -5.5 | 9.2 | -1.1 | -3.0 | x | 11.2
CC(C)CCn1c(N)c(C(=O)NCc2cccs2)c2nc3ccccc3nc21 | -12.6 | 8.2 | 23.4* | -7.8 | 11.7 | -7.3 | FAK inh conf=-2.6
O=C1NC(=O)C(=Cc2cn(CCOc3ccc4c(c3)OCO4)c3ccccc23)C(=O)N1 | -7.8 | 44.2* | 2.8 | -8.0 | -12.8 | 1.2
CC1(C)NCCN2C(=O)CSC21 (stereo not drawn) | -12.3 | 7.8 | -3.6 | 0.2 | -0.7 | -6.7
CCOC(=O)c1ccc(NC(=O)c2c(O)[nH]c(=O)[nH]c2=O)cc1 | 9.4 | 140.3*[fluorescence artefact?] | -2.8 | -9.8 | x | 58.8* | PBD redox DR=>50
CCOC(=O)c1c(C)n(Cc2ccco2)c2c1cc(O)c1ccccc12 | -12.1 | 6.5 | 0.9 | 16.4 | -14.0 | 1.4
COC(=O)c1c(C)[nH]c(C(=O)C(C)[N+]23CCN(CC2)CC3)c1C (stereo not drawn) | x | x | x | x | -52.0 | x
O/N=C/c1c[nH]c2ccccc12 | 14.8 | 1.2 | 37.9* | 0.1 | 4.2 | -8.3 | FAK inh conf=11.3
CC1CCC/C=C/C2CC(O)CC2C(O)/C=C/C(=O)O1 (stereo not drawn) | -30.8 | -0.9 | -1.6 | 13.3 | 97.6* | 8.5
CCOP(=O)(OCC)C1(O)C(=O)Nc2ccc(Br)cc21 (stereo not drawn) | x | x | x | x | -7.0 | x
CSCCC(N=Cc1c(O)n(-c2ccc(Cl)cc2)c(=O)[nH]c1=O)C(=O)OC(C)(C)C (stereo not drawn) | -4.0 | 7.9 | 3.2 | -9.8 | 2.0 | -35.1
CN1/C(=C\C=C\C2=[N+](C)c3ccc4ccccc4c3C2(C)C)C(C)(C)c2ccccc21 | 85.8* | i | -66.4 | 14.3 | 6.6 | -4.5 | PLK1 inh conf=u;TR-FRET interf=11.4
CCOC(=O)c1ccc(N=Cc2c(O)n(-c3ccccc3F)c(=S)[nH]c2=O)cc1 | x | x | x | x | 10.0 | x
O=C1C(=O)c2ccccc2-c2ccccc21 | 3.4 | 6.9 | 59.4* | 18.2 | -26.0 | 94.5* | PBD redox DR=>50;FAK inh conf=58.9*
O=C1NC(=S)N(c2ccc(Cl)cc2)C(=O)/C1=C/N1CCN(C(=O)c2ccco2)CC1 | -8.5 | 41.0* | 4.7 | 20.4 | -24.4 | 10.7
Cc1nc2c(=O)n(C)c(=O)nc-2n(C)n1 | -12.0 | 7.2 | 68.3* | 3.3 | -37.2 | 115.6* | PBD redox DR=1.58*
CCN(CC)c1ccc(N=Cc2c(O)n(-c3cc(OC)ccc3OC)c(=O)[nH]c2=O)cc1 | -2.7 | 63.6* | 1.5 | 7.2 | -24.4 | -53.0
COc1c(C)cc(C(=O)C2CCCN(Cc3ccccn3)C2)cc1C (stereo not drawn) | x | x | x | x | -8.9 | x
C/C(=C\c1ccc(N(C)C)cc1)[N+](=O)[O-] | -23.1 | 73.4* | -5.5 | -34.9 | -29.1 | 33.3
CN(C)C(=O)Oc1c(Cl)cc(Cl)c2cccnc12 | x | x | x | x | 74.5* | x
CN1C(=O)C(=Cc2ccc(N3CCOCC3)o2)C(=O)N(C)C1=S | x | x | x | x | 1.7 | x
O=C1NC(=O)C(=Cc2ccc3c(c2)OCO3)C(=O)N1 | x | x | x | x | -13.1 | x
CC(C)CNC(=O)c1c(N)n(Cc2ccc3c(c2)OCO3)c2nc3ccccc3nc12 | 19.8 | 19.5 | 31.0* | -0.8 | -2.1 | 2.2 | FAK inh conf=-0.1
COc1cc(/C=C2\C(=O)NC(=O)N(c3ccccc3)C2=O)cc(OC)c1O | -7.5 | 58.8* | -1.1 | 9.3 | x | 33.5
O=c1[nH]c(=O)n(CCc2ccccc2)c(O)c1C=NCc1ccc2c(c1)OCO2 | -12.2 | 3.4 | 14.0 | -4.8 | -3.2 | -4.5
SMILES | PLK1 kinase inh | HIV Rev-RRE inh | FAK inh | cytoskel mod | E-sel TNF inh | Plk1 PBD FP | others
COc1ccc(Oc2cc(NC(=O)c3nn(C)cc3[N+](=O)[O-])cc([N+](=O)[O-])c2)cc1 | -11.1 | 2.6 | 2.2 | 24.1 | 90.4* | -8.5
Cc1ccc(C2=CCNCC2)cc1 | x | x | x | x | -37.3 | x
CC(=O)Nc1ccc(OCCF)cc1 | x | x | x | x | 99.9* | x
Cc1nn(Cc2ccccc2)c(C)c1C(=O)OCC(=O)Nc1ccccc1SCC#N | -6.4 | 60.7* | 0.9 | -11.6 | -8.8 | -13.0
O=P(O)(O)Cc1c(Cl)cccc1Cl | x | x | x | x | 22.6 | x
CN1CCN(/N=C/c2c(O)n(C)c(=O)n(C)c2=O)CC1 | x | x | x | x | 3.6 | x
CN1C(=O)/C(=C/c2ccc(N3CCCCCC3)o2)C(=O)NC1=S | -41.6 | 126.2*[fluorescence artefact?] | 6.6 | 10.0 | 5.3 | -85.9
CN1C(=O)/C(=C\c2ccc(N3CCCCC3)o2)C(=O)NC1=S | -54.5 | 128.0*[fluorescence artefact?] | 12.2 | 11.1 | 2.1 | -120.7
CCN(CC)CCOC(=O)c1ccc(N=Cc2c(O)[nH]c(=O)[nH]c2=O)cc1 | -3.2 | 24.5 | -2.3 | -17.0 | 51.4* | -5.1
CN(C)c1ccc(C(=O)c2ccc(N(C)C)cc2)cc1 | 0.1 | 7.0 | 3.1 | -18.0 | x | 9.2
COC(=O)C1CN(C#N)N(c2ccc(Cl)cc2)C12c1ccccc1-c1ccccc12 (stereo not drawn) | -7.9 | 6.6 | 1.3 | u | 63.4* | 5.0
COC(=O)c1ccc(NC(=O)CSc2nc3ccc(N4C(=O)C5C6C=CC(C6)C5C4=O)cc3s2)cc1 (stereo not drawn) | x | x | x | x | -23.9 | x
COc1cccc(CCNCc2ccc(SC)cc2)c1 | x | x | x | x | -9.4 | x
N#Cc1c(/N=C/c2c(O)n(Cc3ccco3)c(=O)[nH]c2=O)sc2c1CCCC2 | -7.4 | 39.7* | 1.0 | 3.0 | 21.5 | -11.3
COC(=O)C(O)(c1ccc(NC(=S)NC(=O)c2ccccc2)cc1)C(F)(F)F (stereo not drawn) | -5.1 | 0.3 | -7.7 | -2.9 | -39.1 | -16.7
O=c1[nH]c(=O)n(Cc2ccco2)c(O)c1C=NCc1cccs1 | 3.0 | 5.1 | -3.9 | 5.4 | 17.8 | -3.0
C=CCN(CC=C)Cc1c[nH]c2ccccc12 | -10.0 | 8.4 | 4.7 | 18.1 | 42.5 | 33.5
COc1ccc(Cn2c(N)c(C(=O)NCc3ccco3)c3nc4ccccc4nc32)cc1OC | 72.5* | 31.4 | 33.7* | 0.2 | 8.8 | -13.3 | PLK1 inh conf=71.4*;TR-FRET interf=-43.1;FAK inh conf=0.5
C=CCN1C(=O)/C(=C\c2ccc(N3CCOCC3)o2)C(=O)NC1=S | x | x | x | x | -9.5 | x
O=C(O)CCn1cc(C=C2C(=O)NC(=O)NC2=O)c(-c2cc3ccccc3oc2=O)n1 | x | x | x | x | -0.7 | x
Cn1c(O)c(C(=N)COc2cccc(Cl)c2)c(=O)n(C)c1=O | -7.5 | 2.9 | -2.9 | 20.4 | 65.3* | -8.7
